Screening results (PubChem BioAssay)
Only some compounds are listed: those with a hit (about 1.6% of all), similar ones and a draw of the others.
PPC-1+TRAIL kill: kills PPC-1 cancer cells in the presence of TRAIL | PPC-1 cells + TRAIL, ATPLite viability luminescence | cell killing (% activity), % at 4 µM or 5 µM | 220,000 tested, 0.41% active | AID 1443;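 active means cell killing above 50% in the first pass at 4 µM, then a duplicate retest at 5 µM averaging 50% or more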;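 further: plate controls were cells with TRAIL plus DMSO for no effect and medium-only wells lacking cells for full effect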
TRAIL sens C8: caspase-8 TRAIL sensitization; NB7+C8 cells + TRAIL, ATPlite viability luminescence; inhibition (viability loss, TRAIL sensitization), % at 10 µM; 360,000 tested, 1% active; AID 624354;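 active means compounds causing at least 50% loss of cell viability in the single-dose screen, relative to plate controls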
FLuc stim CS: affects firefly luciferase, flagging false hits in luciferase stimulation screens; ATPlite luciferase biochemical, luminescence, 10 min; 0 = ATP-free wells, 1 = DMSO control; 200,000 tested, under 10 active; activation factor at 10 µM; AID 1027;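 active means luciferase activation factor, scaled between plate controls, of at least 2 with compound at 10 µM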
Target sequence (P08659 whole entry, looked up): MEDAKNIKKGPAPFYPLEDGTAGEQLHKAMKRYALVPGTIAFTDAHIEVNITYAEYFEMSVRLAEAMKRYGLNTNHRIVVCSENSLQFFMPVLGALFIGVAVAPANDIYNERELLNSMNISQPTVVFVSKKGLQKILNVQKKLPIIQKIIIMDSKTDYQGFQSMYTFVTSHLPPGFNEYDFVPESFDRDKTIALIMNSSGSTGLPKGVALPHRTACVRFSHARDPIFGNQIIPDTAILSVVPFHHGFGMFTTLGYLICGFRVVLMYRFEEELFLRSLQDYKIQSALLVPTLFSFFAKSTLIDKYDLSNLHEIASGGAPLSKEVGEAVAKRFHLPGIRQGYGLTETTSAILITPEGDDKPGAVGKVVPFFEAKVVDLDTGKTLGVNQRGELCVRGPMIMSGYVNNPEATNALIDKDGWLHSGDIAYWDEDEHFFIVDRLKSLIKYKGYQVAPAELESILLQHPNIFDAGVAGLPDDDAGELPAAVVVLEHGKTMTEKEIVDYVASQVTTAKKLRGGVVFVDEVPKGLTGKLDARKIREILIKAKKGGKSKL
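Material: Luciferase/luciferin reagent mix; Doses: test compounds dosed from 2 mM stocks in 100% DMSO; Schedule: 10 min incubation after luciferase reagent addition, room temperature; Measured by: luminescence from luciferase reaction; Read-out: luminescence gain marking luciferase activators.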
FLuc inhib CS: Photinus pyralis luciferase inhibition counter-screen; P08659; ATPLite firefly luciferase biochemical luminescence, 10 min; inhibition, % at 10 µM; 200,000 tested, 1.5% active;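 active means inhibition above about 50% when tested at 10 µM, limit read from the data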
* marks the source's active call; other numbers are inactive results; . = not tested or not shown.

SMILES | PPC-1+TRAIL kill | TRAIL sens C8 | FLuc stim CS | FLuc inhib CS
O=C(CSC(=S)N1CCCCC1)c1ccccc1 | 34 | 54* | 0.2 | 76*
COc1ccc(S(=O)(=O)N2CCC(C(=O)NN3CCCCC3)CC2)cc1 | . | -19 | . | .
CCCCNC(=O)C1(C)CCC(=O)N1CCCn1ccnc1 (configuration not stated) | . | 17 | . | .
c1ccc2[nH]c(NN=C3CCCCCC3)nc2c1 | 20 | 16 | 0.2 | 82*
CC#CC(=O)N1CCCC(Cc2cccc(OC)c2)(C(=O)OCC)C1 (configuration not stated) | . | -1 | . | .
C[C@@H]1CN([C@@H](C)CO)C(=O)c2cc(C#Cc3ccccc3)cnc2O[C@@H]1CN(C)Cc1ccccn1 | . | 2 | . | .
CCc1c(C)nc2cc(-c3ccc(Cl)cc3)[nH]n2c1=O | . | 0 | . | .
Cc1cc(C(=O)Nc2nc3c(s2)CCCC3)cs1 | -5 | 58* | 0.3 | 70*
NC1=NN(c2c(Cl)cc(Cl)cc2Cl)C(=O)C1 | . | -12 | . | .
Fc1ccc(CSc2nc3ncccc3[nH]2)cc1 | 31 | 12 | 0.6 | 45
CCCCC[C@@H](C)N1C[C@H](COCc2ccccc2)Oc2cc(N3CC[C@@H](N(C)C)C3)ccc2S1(=O)=O | . | 77* | . | .
CSc1ccc(/C=C/c2ccc3cccc(O)c3n2)cc1 | 15 | 53* | 0.5 | 46
Cc1csc(C(C)N(C)C(=O)c2ccc(OC3CCN(Cc4ccccn4)CC3)cc2)n1 (configuration not stated) | . | 13 | . | .
O=C(c1ccccc1)c1ccc(N2CCN(C(=O)c3ccc(F)cc3F)CC2)c(F)c1 | . | 13 | . | .
C/C(=N\Nc1nc2ccccc2[nH]1)c1ccc2c(c1)OCCO2 | 32 | 40 | 0.2 | 78*
Cc1cccc(C(=O)N/N=C/c2ccc[nH]2)c1 | 7 | -24 | 0.7 | 26
CCc1ccc(C(=O)Nc2cc(C)ccc2F)s1 | 10 | 53* | 0.8 | 16
C[C@@H]1CN([C@H](C)CO)C(=O)CCCn2nncc2CO[C@H]1CN(C)Cc1ccccc1C(F)(F)F | . | -13 | . | .
COc1ccc(S(=O)(=O)N2CCOC2CNC(=O)C(=O)NCc2ccccc2Cl)cc1 (configuration not stated) | . | 4 | . | .
Cc1cc(NCCCn2ccnc2)n2ncc(-c3ccc(Cl)cc3)c2n1 | 7 | 54* | 0.7 | 34
COc1ccc(C(=O)/C=C/c2ccc(O)cc2)cc1 | -1 | 32 | 0.4 | 55*
COc1ccc(/C=C2\CN(Cc3ccccc3)C/C(=C\c3ccc(OC)c(O)c3)C2=O)cc1O | . | -12 | . | .
O=Nc1nc2ncccn2c1-c1ccccc1 | . | -11 | . | .
COc1ccccc1C(=O)NNC(=O)c1cccc(O)c1 | . | 50* | . | .
O=C1NC(c2ccc(O)cc2)Nc2ccccc21 (configuration not stated) | . | 13 | . | .
SMILES | PPC-1+TRAIL kill | TRAIL sens C8 | FLuc stim CS | FLuc inhib CS
CCCCn1c(N)c(N(CCC)C(=O)C2CCCC2)c(=O)[nH]c1=O | . | 29 | . | .
O=C(Nc1ccc(N2CCOCC2)cc1)c1csc(COCCO)n1 | . | 55* | . | .
CCOC(=O)C1CCN(C(=O)C2c3ccccc3C(=O)N(C)C2c2ccc(OC)cc2)CC1 (configuration not stated) | 27 | 54* | 1.1 | -6
CC(C)CCn1cnc2c([nH]c3cccc(Cl)c32)c1=O | 12 | 52* | 1 | -3
O=S(=O)(c1ccc2c(c1)C(=NO)c1cc(S(=O)(=O)N3CCCCC3)ccc1-2)N1CCCCC1 | 95* | 91* | 0.8 | 17
COc1ccccc1CNC(=O)c1ccccc1NC(=O)C1=C(C)OCCS1 | . | -14 | . | .
COC(=O)c1c(C)[nH]c(C(=O)OCC(=O)c2c(N)n(CC(C)C)c(=O)n(C)c2=O)c1C | . | 10 | . | .
COc1ccc(-c2csc(C3=C(O)CN(CCCN4CCCC4=O)C3=N)n2)cc1OC | 26 | 12 | 0.4 | 56*
c1ccc2nc(-c3nc4ccccc4o3)ccc2c1 | 23 | 76* | 0.1 | 88*
O=c1[nH]c(/C=C/c2ccccc2F)nc2ccccc12 | . | 79* | . | .
O=C(c1ccncc1)N1CCN(c2cc(-c3ccccc3)nc3cc(-c4cccc(Cl)c4)nn23)CC1 | . | 70* | . | .
CC1Sc2ccc(S(=O)(=O)N3CCN(c4ccccc4)CC3)cc2NC1=O (configuration not stated) | . | 11 | . | .
Cc1ccc(-c2cc(-c3ccccc3)no2)c(O)c1 | 50 | 78* | 0.1 | 87*
CCc1ccc(-c2cc3c(=O)n(CC(=O)NCCCN4CCN(C)CC4)ncn3n2)cc1 | . | 59* | . | .
COCC1CCCN(C(=O)c2ccc3nc(Cc4cccc(Cl)c4)oc3c2)C1 (configuration not stated) | . | -6 | . | .
CC1=NN(c2ccccc2)C(=O)C1=Cc1ccccc1 | . | 0 | . | .
